Assay results published in ChEMBL document CHEMBL3351279, “Topoisomerase II inhibitors from the roots of Stellera chamaejasme L” (Bioorg Med Chem, 2014).
Active and inactive are the calls of the source. The calls are words filed in the database; no cut-off is given here.

Tests used:
[1] = tested on: A549; assay: Cytotoxicity against human A549 cells after 72 hrs by SRB assay; assay type: functional, cell-based; conditions: A549, 72 h
Outline: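 A549 cells grown in F12 with 10% heat-inactivated FBS (37°C, 5% CO2), seeded overnight, then exposed 72 h. Fixed in cold 10% TCA for 1 h at 4°C, stained with 4 mg/mL SRB in 1% acetic acid for 15 min, solubilized in 10 mM Tris-HCl, read at A560. Inhibition = [1 − A560treated/A560control]×100%; IC50 by Logit method, at least three independent tests.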

[2] = target: DNA topoisomerase 2-alpha (Homo sapiens) (UniProt P11388); assay: Inhibition of DNA topoisomerase-2 (unknown origin) assessed as inhibition of supercoiled pBR322 relaxation at 100 uM after 15 mins by gel electrophoresis
Chain of DNA topoisomerase 2-alpha (Homo sapiens) (P11388 whole entry): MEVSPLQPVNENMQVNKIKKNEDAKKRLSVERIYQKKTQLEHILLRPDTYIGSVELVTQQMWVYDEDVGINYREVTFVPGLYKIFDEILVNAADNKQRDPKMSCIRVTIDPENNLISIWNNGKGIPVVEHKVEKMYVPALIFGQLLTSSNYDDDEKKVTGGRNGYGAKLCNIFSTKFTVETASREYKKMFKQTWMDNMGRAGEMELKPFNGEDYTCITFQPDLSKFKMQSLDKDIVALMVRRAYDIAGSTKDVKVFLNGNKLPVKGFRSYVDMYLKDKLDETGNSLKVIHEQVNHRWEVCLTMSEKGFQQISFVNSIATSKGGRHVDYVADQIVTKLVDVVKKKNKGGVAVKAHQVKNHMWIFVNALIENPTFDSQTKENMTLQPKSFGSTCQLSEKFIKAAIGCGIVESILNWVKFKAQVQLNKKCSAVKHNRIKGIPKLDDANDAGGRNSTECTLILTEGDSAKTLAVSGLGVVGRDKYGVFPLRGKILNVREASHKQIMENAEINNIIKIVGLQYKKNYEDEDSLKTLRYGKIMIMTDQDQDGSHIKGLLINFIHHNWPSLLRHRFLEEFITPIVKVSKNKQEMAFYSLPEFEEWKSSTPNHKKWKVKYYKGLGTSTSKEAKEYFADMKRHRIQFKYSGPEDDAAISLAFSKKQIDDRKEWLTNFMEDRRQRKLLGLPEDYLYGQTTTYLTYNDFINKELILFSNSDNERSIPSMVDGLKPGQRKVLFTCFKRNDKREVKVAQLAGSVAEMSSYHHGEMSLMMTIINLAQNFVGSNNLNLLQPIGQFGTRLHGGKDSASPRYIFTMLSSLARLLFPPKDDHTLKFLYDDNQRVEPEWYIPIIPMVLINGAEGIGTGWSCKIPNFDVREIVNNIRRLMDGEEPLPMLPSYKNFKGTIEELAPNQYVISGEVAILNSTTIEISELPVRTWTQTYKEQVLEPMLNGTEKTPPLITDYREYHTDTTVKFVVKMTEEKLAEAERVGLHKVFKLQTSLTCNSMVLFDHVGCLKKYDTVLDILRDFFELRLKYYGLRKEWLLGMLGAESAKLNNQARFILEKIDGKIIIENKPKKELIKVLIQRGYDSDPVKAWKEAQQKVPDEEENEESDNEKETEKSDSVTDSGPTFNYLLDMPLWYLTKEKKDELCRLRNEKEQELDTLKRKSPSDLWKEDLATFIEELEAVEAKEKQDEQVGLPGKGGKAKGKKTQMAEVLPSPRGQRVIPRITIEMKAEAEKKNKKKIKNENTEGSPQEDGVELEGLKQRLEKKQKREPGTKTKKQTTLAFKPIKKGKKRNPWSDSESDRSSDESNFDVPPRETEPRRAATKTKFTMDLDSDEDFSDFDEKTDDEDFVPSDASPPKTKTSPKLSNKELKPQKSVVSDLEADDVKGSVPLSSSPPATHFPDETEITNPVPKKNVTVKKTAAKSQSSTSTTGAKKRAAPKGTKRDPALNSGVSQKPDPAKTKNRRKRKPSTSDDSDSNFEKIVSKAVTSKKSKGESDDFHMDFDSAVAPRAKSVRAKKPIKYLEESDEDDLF
Outline: (§1)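 Supercoiled pBR322 relaxation with compounds at 100 µM. Topo I: 12.5 µg/mL DNA, 0.01 unit/µL enzyme, no ATP. Topo IIα: 6.67 µg/mL DNA, 0.0467 units/µL enzyme, 1 mM ATP. 37°C for 15 min, SDS stop, 1% agarose/TAE gel at 4 V/cm for 1 h, ethidium bromide stain.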

[3] = target: DNA topoisomerase 2-alpha (Homo sapiens) (UniProt P11388); assay: Inhibition of DNA topoisomerase-2 (unknown origin) assessed as inhibition of kDNA decatenation at 100 uM after 15 mins by agarose gel electrophoresis
[4] = target: T1, DNA topoisomerase 1 (Homo sapiens) (UniProt P11387); assay: Inhibition of DNA topoisomerase-1 (unknown origin) assessed as inhibition of supercoiled pBR322 relaxation up to 100 uM after 15 mins by gel electrophoresis; outline: as §1
T1 sequence (whole entry): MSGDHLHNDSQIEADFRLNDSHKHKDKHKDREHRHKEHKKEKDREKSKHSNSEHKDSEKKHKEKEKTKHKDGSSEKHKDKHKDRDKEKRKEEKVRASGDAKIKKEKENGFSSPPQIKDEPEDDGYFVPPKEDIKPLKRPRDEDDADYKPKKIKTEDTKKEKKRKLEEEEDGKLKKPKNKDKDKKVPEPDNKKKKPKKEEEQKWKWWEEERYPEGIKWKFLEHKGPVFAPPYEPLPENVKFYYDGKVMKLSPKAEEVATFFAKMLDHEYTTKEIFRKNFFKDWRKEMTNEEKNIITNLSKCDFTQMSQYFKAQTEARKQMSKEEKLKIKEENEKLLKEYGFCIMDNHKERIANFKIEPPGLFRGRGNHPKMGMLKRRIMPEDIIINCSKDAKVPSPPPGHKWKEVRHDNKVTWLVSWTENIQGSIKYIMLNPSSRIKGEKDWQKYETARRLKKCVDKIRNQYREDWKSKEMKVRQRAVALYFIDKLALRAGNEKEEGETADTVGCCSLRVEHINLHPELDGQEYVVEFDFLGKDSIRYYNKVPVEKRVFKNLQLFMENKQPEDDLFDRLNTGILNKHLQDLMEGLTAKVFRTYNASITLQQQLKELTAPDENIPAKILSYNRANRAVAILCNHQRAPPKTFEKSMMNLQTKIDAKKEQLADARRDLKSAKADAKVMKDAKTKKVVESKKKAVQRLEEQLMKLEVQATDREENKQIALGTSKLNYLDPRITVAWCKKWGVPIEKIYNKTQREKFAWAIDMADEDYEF

[5] = tested on: A549; assay: Cell cycle arrest in human A549 cells assessed as accumulation at G2 phase at 300 nM after 24 hrs by propidium iodide staining-based flow cytometry (reference value: 18%); assay type: functional
[6] = tested on: A549; assay: Induction of apoptosis in human A549 cells assessed as early apoptotic cells at 10 nM after 48 hrs by Annexin V/propidium iodide staining-based flow cytometry (reference value: 5.75%); assay type: functional
Outline: (§2)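 After 48 h exposure, A549 cells resuspended in cold binding buffer with Annexin-V-FITC and PI, kept 10 min at room temperature in the dark, then analyzed on a FACSCalibur. Annexin-V+/PI− cells counted as early apoptotic.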

[7] = tested on: A549; assay: Induction of apoptosis in human A549 cells assessed as early apoptotic cells at 30 nM after 48 hrs by Annexin V/propidium iodide staining-based flow cytometry (reference value: 5.75%); assay type: functional; outline: as §2
[8] = tested on: A549; assay: Cell cycle arrest in human A549 cells assessed as accumulation at G2/M phase at 10 to 300 nM after 24 hrs by propidium iodide staining-based flow cytometry; assay type: functional

| inhibition [2] | inhibition [3] | inhibition [4] | Compound | IC50 [1] | further results |
| --- | --- | --- | --- | --- | --- |
| Active | Active | inactive | C=C(C)[C@@]1(O)[C@H](OC(=O)/C=C/C=C/CCCCCCCC)[C@@H]2[C@@H]3O[C@]3(CO)[C@@H](O)[C@]3(O)C(=O)C(C)=C[C@H]3[C@@]2(O)[C@H](C)[C@H]1OC(C)=O | 24 nM | – |
| – | – | – | COc1cc(C[C@H]2COC(=O)[C@@H]2Cc2ccc3c(c2)OCO3)ccc1O | 273 nM | – |
| – | – | – | C=C(C)[C@@]12O[C@@]3(/C=C/C=C/CCCCCCCCC)O[C@@H]1[C@@H]1[C@@H]4O[C@]4(CO)[C@@H](O)[C@]4(O)C(=O)C(C)=C[C@H]4[C@@]1(O3)[C@H](C)[C@H]2OC(C)=O | 0.4 nM | – |
| Active | Active | inactive | C=C(C)[C@]1(OC(=O)/C=C\C=C\CCCCCCCCC)C[C@@H](C)[C@@]2(O)[C@H]([C@H]1O)[C@@H]1O[C@]1(CO)[C@@H](O)[C@]1(O)C(=O)C(C)=C[C@H]12 | 2.7 nM | Activity [5]: >50%; Activity [6]: 17.57%; Activity [7]: 19.94%; Activity [8]: Active |
| – | – | – | C[C@H]1CC=C2[C@H]1C[C@]1(O)C(=O)C[C@@]2(C)C1(C)CO (stereo not given in full) | 1950 nM | – |
| Active | Active | inactive | COc1cc([C@H]2OC[C@@H]3Cc4cc(OC)c(O)cc4C[C@@H]32)ccc1O | 1530 nM | – |
| Active | – | – | COc1cc([C@@H]2c3cc4c(cc3[C@@H](O[C@@H]3O[C@@H]5CO[C@@H](C)O[C@H]5[C@H](O)[C@H]3O)[C@H]3COC(=O)[C@H]23)OCO4)cc(OC)c1O | – | – |
| – | – | – | C=C(C)[C@]12C[C@@H](C)[C@@]34O[C@](CCCCCCCCC)(O[C@@H]1[C@@H]3[C@@H]1O[C@]1(CO)[C@@H](O)[C@]1(O)C(=O)C(C)=C[C@H]14)O2 [SIMPLEXIN] | 0.3 nM | – |

| Compound | inhibition [2] | inhibition [3] | inhibition [4] | IC50 [1] | further results |
| --- | --- | --- | --- | --- | --- |
| C=C(C)[C@]12C[C@@H](C)[C@@]34O[C@](/C=C/C=C/CCCCCCCCC)(O[C@@H]1[C@@H]3[C@@H]1O[C@]1(CO)[C@@H](O)[C@]1(O)C(=O)C(C)=C[C@H]14)O2 | Active | Active | inactive | 0.7 nM | – |
